Results taken from ChEMBL document CHEMBL3734693, “Discovery of potent, selective, and orally bioavailable inhibitors of interleukin-1 receptor-associate kinase-4” (Bioorg Med Chem Lett, 2015).
Values after ≈ are worked out from the molar mass of the structure shown.

Tests used:
[1] = target: T1, Interleukin-1 receptor-associated kinase 4 (Homo sapiens, UniProt Q9NWZ3); assay: Inhibition of recombinant full length IRAK-4 (unknown origin) using the biotinylated substrate RRRVTSPARRS by chemiluminescent ELISA
T1 sequence (Q9NWZ3 whole entry): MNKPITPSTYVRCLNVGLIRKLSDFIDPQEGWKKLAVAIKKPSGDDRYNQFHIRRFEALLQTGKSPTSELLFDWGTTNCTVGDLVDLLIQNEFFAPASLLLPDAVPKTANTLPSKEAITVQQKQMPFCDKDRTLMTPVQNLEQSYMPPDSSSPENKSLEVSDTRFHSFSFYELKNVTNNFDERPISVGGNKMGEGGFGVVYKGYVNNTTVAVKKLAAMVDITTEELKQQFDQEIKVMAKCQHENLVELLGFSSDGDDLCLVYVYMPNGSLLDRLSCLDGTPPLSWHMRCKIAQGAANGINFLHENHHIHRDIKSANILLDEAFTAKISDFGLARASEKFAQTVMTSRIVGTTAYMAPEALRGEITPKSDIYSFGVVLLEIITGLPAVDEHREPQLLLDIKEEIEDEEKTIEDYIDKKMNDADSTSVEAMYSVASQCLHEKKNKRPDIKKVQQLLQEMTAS

[2] = target: T2, Mitogen-activated protein kinase kinase kinase 7 (Homo sapiens, UniProt O43318); assay: Inhibition of TAK1 (unknown origin)
T2 sequence (O43318 whole entry): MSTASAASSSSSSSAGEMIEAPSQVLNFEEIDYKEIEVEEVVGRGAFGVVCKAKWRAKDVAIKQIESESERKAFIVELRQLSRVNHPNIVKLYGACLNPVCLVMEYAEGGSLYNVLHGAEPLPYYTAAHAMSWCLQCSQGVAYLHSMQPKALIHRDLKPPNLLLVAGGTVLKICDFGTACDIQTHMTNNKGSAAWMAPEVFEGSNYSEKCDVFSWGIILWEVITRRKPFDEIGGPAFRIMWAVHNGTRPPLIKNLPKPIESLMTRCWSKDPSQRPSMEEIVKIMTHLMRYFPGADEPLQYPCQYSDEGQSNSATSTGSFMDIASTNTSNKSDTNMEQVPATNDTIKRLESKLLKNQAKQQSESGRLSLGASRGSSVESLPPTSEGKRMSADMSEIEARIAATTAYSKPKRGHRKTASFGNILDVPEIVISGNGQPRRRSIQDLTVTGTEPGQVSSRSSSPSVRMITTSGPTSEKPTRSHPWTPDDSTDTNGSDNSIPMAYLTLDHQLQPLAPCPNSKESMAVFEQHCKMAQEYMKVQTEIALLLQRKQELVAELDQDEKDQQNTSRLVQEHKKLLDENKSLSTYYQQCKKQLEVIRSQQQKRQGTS

[3] = Inhibition of Interleukin-1 induced Nuclear factor-kappa-B activation in primary human monocyte by electrophoretic mobility shift assay
[4] = target: Interleukin-1 receptor-associated kinase 1 (Homo sapiens, UniProt P51617); assay: Inhibition of IRAK-1 (unknown origin)
Homo sapiens [5] = species on record: Homo sapiens; assay: Ratio of Ki for IRAK-1 (unknown origin) to Ki for recombinant full length IRAK-4 (unknown origin)
Rattus norvegicus = assay: AUC in rat at 0.5 mg/kg, iv and 2 mg/kg, po; type: ADME, organism-based; settings: in vivo
Procedure, shortened: (§1)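 Rats were given the compound intravenously at 0.5 mg/kg and orally at 2.0 mg/kg. Clearance, half-life, AUC and oral bioavailability were determined from these two dosings.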

[6] = Half-life in rat at 0.5 mg/kg, iv and 2 mg/kg, po; type: ADME, organism-based; settings: in vivo; procedure, shortened: as §1
[7] = Clearance in rat at 0.5 mg/kg, iv and 2 mg/kg, po; type: ADME, organism-based; settings: in vivo; procedure, shortened: as §1
Homo sapiens [8] = species on record: Homo sapiens; assay: Ratio of Ki for TAK1 (unknown origin) to Ki for recombinant full length IRAK-4 (unknown origin)
[9] = Oral bioavailability in rat at 2 mg/kg; type: ADME, organism-based; settings: in vivo; procedure, shortened: as §1
[10] = Permeability of the compound; type: ADME; settings: not told; read-out: permeability
[11] = Solubility of the compound at pH 7.4; type: physicochemical; settings: buffer
Homo sapiens [12] = species on record: Homo sapiens; assay: Selectivity for recombinant IRAK-4 (unknown origin) over LCK (unknown origin)
Homo sapiens [13] = species on record: Homo sapiens; assay: Selectivity for recombinant IRAK-4 (unknown origin) over pp60SRC (unknown origin)
Homo sapiens [14] = species on record: Homo sapiens; assay: Selectivity for recombinant IRAK-4 (unknown origin) over CDK2 (unknown origin)
Homo sapiens [15] = species on record: Homo sapiens; assay: Selectivity for recombinant IRAK-4 (unknown origin) over EGFRK (unknown origin)
Homo sapiens [16] = species on record: Homo sapiens; assay: Selectivity for recombinant IRAK-4 (unknown origin) over CaMK (unknown origin)
Homo sapiens [17] = species on record: Homo sapiens; assay: Selectivity for recombinant IRAK-4 (unknown origin) over PKC (unknown origin)
Homo sapiens [18] = species on record: Homo sapiens; assay: Selectivity for recombinant IRAK-4 (unknown origin) over PKA (unknown origin)
Homo sapiens [19] = species on record: Homo sapiens; assay: Selectivity for recombinant IRAK-4 (unknown origin) over Akt1 (unknown origin)

Interleukin-1 receptor-associated kinase 1, sequence (P51617 whole entry): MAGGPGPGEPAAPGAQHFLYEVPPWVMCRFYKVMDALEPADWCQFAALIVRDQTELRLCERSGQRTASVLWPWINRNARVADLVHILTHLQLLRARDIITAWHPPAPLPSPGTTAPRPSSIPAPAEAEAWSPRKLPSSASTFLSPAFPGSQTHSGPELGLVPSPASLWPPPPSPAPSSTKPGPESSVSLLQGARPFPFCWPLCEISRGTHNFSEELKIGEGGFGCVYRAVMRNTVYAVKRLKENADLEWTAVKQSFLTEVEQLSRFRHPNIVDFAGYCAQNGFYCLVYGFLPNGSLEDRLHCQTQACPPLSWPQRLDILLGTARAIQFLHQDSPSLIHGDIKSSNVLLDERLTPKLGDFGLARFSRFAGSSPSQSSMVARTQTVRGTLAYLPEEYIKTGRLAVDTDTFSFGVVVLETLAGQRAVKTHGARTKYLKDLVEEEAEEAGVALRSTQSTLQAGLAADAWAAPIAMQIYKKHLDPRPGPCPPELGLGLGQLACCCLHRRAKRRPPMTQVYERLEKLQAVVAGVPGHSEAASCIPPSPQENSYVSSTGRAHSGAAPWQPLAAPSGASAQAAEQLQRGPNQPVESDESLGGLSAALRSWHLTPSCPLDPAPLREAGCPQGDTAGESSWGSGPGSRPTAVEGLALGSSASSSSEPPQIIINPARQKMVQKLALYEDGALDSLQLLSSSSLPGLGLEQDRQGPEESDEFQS

Row | Ki [1] | Structure (SMILES) | Ki [2] | IC50 [3] | Ki [4] | other results
1 | 11 nM | O=C(Nc1nc2cc(F)ccc2n1[C@H]1CC[C@H](CO)C1)c1cccc([N+](=O)[O-])c1 |  |  |  | 
2 | 1.6 nM | O=C(Nc1nc2cc(F)ccc2n1[C@H]1CC[C@@H](CO)CC1)c1cccc([N+](=O)[O-])c1 |  |  |  | 
3 | 6.5 nM | O=C(Nc1nc2cc(F)ccc2n1[C@H]1CC[C@H](O)CC1)c1cccc([N+](=O)[O-])c1 |  |  |  | 
4 | 6.4 nM | O=C(Nc1nc2cc(F)ccc2n1[C@H]1CC[C@H](CO)CC1)c1cccc([N+](=O)[O-])c1 |  |  |  | 
5 | 7.8 nM | O=C(Nc1nc2cc(F)ccc2n1[C@H]1CC[C@@H](CO)C1)c1cccc([N+](=O)[O-])c1 |  |  |  | 
6 | 11 nM | O=C(Nc1nc2cc(CO)ccc2n1[C@H]1CC[C@H](O)CC1)c1cccc([N+](=O)[O-])c1 |  |  |  | Papp [10]: < 1 ×10⁻⁶ cm/s; solubility [11]: 4.9 µg/mL (≈ 11.9 µM)

The next lines start with the compound.

Row | Structure (SMILES) | Ki [1] | Ki [2] | IC50 [3] | Ki [4] | other results
7 | O=C(Nc1nc2ccc(CO)cc2n1[C@H]1CC[C@@H](CO)CC1)c1cccc(C(F)(F)F)c1 | 0.48 nM | 1300 nM | < 100 nM |  | 
8 | CC(C)(C)C(=O)Nc1ccc2c(c1)nc(NC(=O)c1cccc(C(F)(F)F)c1)n2[C@H]1CC[C@@H](CO)CC1 | 0.34 nM | 2500 nM | 100 nM |  | 
9 | O=C(Nc1nc2cc(CN3CCCCC3)ccc2n1-c1ccccc1)c1cccc([N+](=O)[O-])c1 | 8.2 nM | 800 nM | 100 nM | 374 nM | 
10 | O=C(Nc1nc2ccc(F)cc2[nH]1)c1cccc([N+](=O)[O-])c1 | 4500 nM |  |  |  | 
11 | O=C(Nc1nc2cc(F)ccc2n1CCCO)c1cccc([N+](=O)[O-])c1 | 38.5 nM |  |  |  | 
12 | O=C(Nc1nc2cc(CN3CCCCC3)ccc2n1[C@H]1CC[C@@H](CO)CC1)c1cccc([N+](=O)[O-])c1 | 0.7 nM | 30 nM |  | 48 nM | Ratio Ki (Homo sapiens [5]): 68; AUC (Rattus norvegicus): 84 ng·h/mL; half-life [6]: 4.8 h; clearance [7]: 40 mL/min/kg; Ratio Ki (Homo sapiens [8]): 43; bioavailability [9]: 10%
13 | O=C(Nc1nc2cc(CN3CCCCC3)ccc2n1-c1ccc(CCO)cc1)c1cccc(C(F)(F)F)c1 | 1.3 nM | 700 nM | < 100 nM | 12 nM | AUC (Rattus norvegicus): 175 ng·h/mL; half-life [6]: 1.3 h; clearance [7]: 36.7 mL/min/kg; bioavailability [9]: 19%
14 | O=C(Nc1nc2cc(CN3CCCC3=O)ccc2n1[C@H]1CC[C@H](O)CC1)c1cccc([N+](=O)[O-])c1 | 0.5 nM |  |  |  | Papp [10]: < 1 ×10⁻⁶ cm/s; solubility [11]: 0.8 µg/mL (≈ 1.68 µM)
15 | O=C(Nc1nc2cc(CN3CCOCC3)ccc2n1[C@H]1CC[C@H](O)CC1)c1cccc([N+](=O)[O-])c1 | 3.8 nM |  |  |  | Papp [10]: < 1 ×10⁻⁶ cm/s; solubility [11]: 29 µg/mL (≈ 60.5 µM)
16 | O=C(Nc1nc2cc(CN3CCCCC3)ccc2n1[C@H]1CC[C@@H](CO)CC1)c1cccc(C(F)(F)F)c1 | 0.42 nM | 130 nM | < 100 nM | 72 nM | 
17 | O=C(Nc1nc2cc(CN3CCCCC3)ccc2n1[C@H]1CC[C@H](O)CC1)c1cccc([N+](=O)[O-])c1 | 2.8 nM | 15 nM |  | 18 nM | Ratio Ki (Homo sapiens [5]): 6.4; AUC (Rattus norvegicus): 124 ng·h/mL; Selectivity ratio (Homo sapiens [12]): > 100; half-life [6]: 2.1 h; Selectivity ratio (Homo sapiens [13]): > 100; Papp [10]: 6.6 ×10⁻⁶ cm/s; Selectivity ratio (Homo sapiens [14]): > 100; clearance [7]: 41.7 mL/min/kg; Selectivity ratio (Homo sapiens [15]): > 100; Selectivity ratio (Homo sapiens [16]): > 100; Selectivity ratio (Homo sapiens [17]): > 100; Ratio Ki (Homo sapiens [8]): 5.3; bioavailability [9]: 16%; Selectivity ratio (Homo sapiens [18]): > 100; Selectivity ratio (Homo sapiens [19]): > 100; solubility [11]: > 50 µg/mL
18 | O=C(Nc1nc2cc(CN3CCCCC3)ccc2n1-c1ccccc1)c1cccc(C(F)(F)F)c1 | 2.8 nM | 2500 nM | 300 nM | 608 nM | AUC (Rattus norvegicus): 1020 ng·h/mL; half-life [6]: 23.7 h; clearance [7]: 9 mL/min/kg; bioavailability [9]: 46%
19 | CC(C)(C)C(=O)Oc1ccc2c(c1)nc(NC(=O)c1cccc([N+](=O)[O-])c1)n2-c1ccc(CCCO)cc1 |  |  |  |  | IC50 [1]: 150 nM; IC50 [4]: 900 nM
